Several values for one entry are separate records, joined by “and”; a condition that tells them apart may be missing. Identical values can stand only once.
Legend:
SW480^cld1 cells [1] = assay: Transwell matrigel invasion assay; type: cell-based, human; conditions: PDS-0330 25μM; P < 0.0001 vs control and 20A
SW480^cld1 cells [2] = assay: Anoikis-induced apoptosis assay; type: cell-based; conditions: claudin-1 overexpressed SW480^cld1
Method in brief: (§1)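 Anoikis induced by plating cells on poly-HEMA-coated culture plates. Apoptosis quantified with a cell death detection ELISA. Parental lines were cultured in RPMI with 10% FBS. Claudin-1-overexpressing SW480 and claudin-1-knockdown SW620 derivatives were used.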

normal IEC-6 cells = assay: Cell viability; type: cell-based; conditions: 72 hours
Method in brief: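 Cells maintained in RPMI plus 10% FBS. Viability read with PrestoBlue reagent per kit protocol after 72 h exposure to test compound.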

human claudin-1 = target: T1, human claudin-1 (Homo sapiens, UniProt O95832); assay: Microscale thermophoresis; type: binding
T1 sequence (O95832 1-211): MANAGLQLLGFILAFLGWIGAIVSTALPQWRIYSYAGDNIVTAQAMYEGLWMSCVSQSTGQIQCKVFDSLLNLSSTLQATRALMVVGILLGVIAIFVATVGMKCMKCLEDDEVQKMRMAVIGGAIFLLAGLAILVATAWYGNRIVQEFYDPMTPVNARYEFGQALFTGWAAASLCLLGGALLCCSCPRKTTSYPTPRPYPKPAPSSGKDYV

SW620^1C cells = assay: Anoikis-induced apoptosis assay; type: cell-based, human; conditions: claudin-1 knockdown SW620^1C
Method in brief: as §1

[3] = tested on: SW480^cld1, SW620 and HCT116 cells; assay: Screening of I-6 analogs by anoikis; type: cell-based, human; conditions: Suppl Fig3
Method in brief: as §1

SW620 cells [4] = assay: Anoikis-induced apoptosis assay; type: cell-based; conditions: claudin-1 overexpressed SW620
[5] = tested on: SW480^cld1 xenograft tumor; assay: Subcutaneous xenograft tumor study; type: in vivo, athymic nude mice
Method in brief: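 Cells implanted subcutaneously in athymic nude mice, n = 5 per group, vehicle controls. For SW480cld1 with I-6, once-weekly dosing started 10 days after implantation, once tumors were palpable, for two weeks. Caliper volume over time, formula […]. Ki67 and cleaved PARP by IHC. Behavior and body weight monitored.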

SW620 cells [6] = assay: Cell viability; type: cell-based, human
Method in brief: (§2)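 Claudin-1-overexpressing SW480cld1 and SW620 cells grown in RPMI with 10% FBS and exposed for 72 hours to a range of test compound concentrations. Viability measured by PrestoBlue reagent. EC50 calculated from the concentration–viability data.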

[7] = tested on: claudin-1 overexpressed PDX tumor; assay: Chemo-resistant patient-derived xenograft; type: in vivo, athymic nude mice
Method in brief: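 Chemo-resistant PDX tumor fragments (~2mm3) implanted subcutaneously in 6-week-old athymic nude mice. Once tumors were palpable, dosed once weekly for four weeks (n=5 mice/group), vehicle controls included. Caliper volume from […], tracked over time. Tumor sections stained by IHC for Ki67 and cleaved PARP.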

SW620 cells [8] = assay: Transwell matrigel invasion assay; type: cell-based, human; conditions: PDS-0330 25μM; P < 0.0001 vs control and 20A
SW480^cld1 cells [9] = assay: Cell viability; type: cell-based, human
Method in brief: as §2

[10] = PDS-0330 5mg/kg and 10mg/kg once/week for four weeks

O=C(NC(=S)Nc1ccc(-c2nc3ccccc3o2)cc1)c1ccc2ccccc2c1 [PDS-0330, N-((4-(benzo[d]oxazol-2-yl)phenyl)carbamothioyl)-2-naphthamide]
cell invasion (SW480^cld1 cells [1]): significantly inhibited | resistance to anoikis (SW480^cld1 cells [2]): dramatically reduced the resistance to anoikis | effect on cell growth/survival (normal IEC-6 cells): no effect | Hill coefficient (human claudin-1; 37°C): ~ 5 and 4.5 | Kd (human claudin-1; binding affinity, 37°C, fit to Hill-Langmuir equation): 44.9 ± 5.6 µM | Kd (human claudin-1; equilibrium dissociation constant (Kd), Cy3-labeled human claudin-1, 25 °C, eight independent acquisitions): 22.9 ± 3 µM | binding affinity to other claudin subtypes, fold lower than claudin-1 (human claudin-1; human claudin-19 and mouse claudin-4 vs human claudin-1): ~ 4 fold | resistance to anoikis (SW620^1C cells): not affecting | potency in inducing cell death among I-6 analogs [3]: most potent | resistance to anoikis (SW620 cells [4]): dramatically reduced the resistance to anoikis | apoptosis in tumors (cleaved PARP, BclxL, survivin) ([5]; PDS-0330 5mg/Kg and 10mg/Kg): increase in apoptosis | proliferation in tumors (Ki67) ([5]; PDS-0330 5mg/Kg and 10mg/Kg): reduced proliferation | tumor volume and weight ([5]; PDS-0330 5mg/Kg and 10mg/Kg vs vehicle): significant reduction | EC50 (SW620 cells [6]; Homo sapiens, SW-620, 72 h, read-out: EC50, cell viability): 9.3 µM | CI index, % cell survival in combination with 5-FU (SW620 cells [6]; PDS-0330 with 5-FU (5μM)): < 1 | effect with oxaliplatin on cell survival (SW620 cells [6]; PDS-0330 with oxaliplatin (1μM)): synergistic effect | apoptosis in tumors (cleaved PARP, Bcl-xL, survivin) ([7]; PDS-0330 5mg/kg and 10mg/kg): increase in apoptosis | proliferation in tumors (Ki67) ([7]; PDS-0330 5mg/kg and 10mg/kg): decreased proliferation | mean tumor volume and tumor weight [7, 10]: significantly reduced | primary tumor growth [7, 10]: reduced primary tumor growth in a statistically significant manner | cell invasion (SW620 cells [8]): significantly inhibited | EC50 (SW480^cld1 cells [9]; Homo sapiens, 72 h, read-out: EC50, cell viability): 8.4 µM | CI index, % cell survival in combination with 5-FU (SW480^cld1 cells [9]; PDS-0330 with 5-FU (5μM)): < 1
